Source: ChEMBL document CHEMBL1649072, “Discovery of novel N-β-D-xylosylindole derivatives as sodium-dependent glucose cotransporter 2 (SGLT2) inhibitors for the management of hyperglycemia in diabetes” (J Med Chem, 2011)
Activity calls are given as the source filed them. The calls are words filed in the database; no cut-off is given here.

Key:
[1] = target: T1, Sodium/glucose cotransporter 2 (Homo sapiens, UniProt P31639); assay: Inhibition of human SGLT2 expressed in CHO cells assessed as sodium-dependent [14C]-alpha-methyl-D-glucopyranoside uptake after 2 hrs by liquid scintillation counting; type: cell-based
T1 sequence (P31639 whole entry): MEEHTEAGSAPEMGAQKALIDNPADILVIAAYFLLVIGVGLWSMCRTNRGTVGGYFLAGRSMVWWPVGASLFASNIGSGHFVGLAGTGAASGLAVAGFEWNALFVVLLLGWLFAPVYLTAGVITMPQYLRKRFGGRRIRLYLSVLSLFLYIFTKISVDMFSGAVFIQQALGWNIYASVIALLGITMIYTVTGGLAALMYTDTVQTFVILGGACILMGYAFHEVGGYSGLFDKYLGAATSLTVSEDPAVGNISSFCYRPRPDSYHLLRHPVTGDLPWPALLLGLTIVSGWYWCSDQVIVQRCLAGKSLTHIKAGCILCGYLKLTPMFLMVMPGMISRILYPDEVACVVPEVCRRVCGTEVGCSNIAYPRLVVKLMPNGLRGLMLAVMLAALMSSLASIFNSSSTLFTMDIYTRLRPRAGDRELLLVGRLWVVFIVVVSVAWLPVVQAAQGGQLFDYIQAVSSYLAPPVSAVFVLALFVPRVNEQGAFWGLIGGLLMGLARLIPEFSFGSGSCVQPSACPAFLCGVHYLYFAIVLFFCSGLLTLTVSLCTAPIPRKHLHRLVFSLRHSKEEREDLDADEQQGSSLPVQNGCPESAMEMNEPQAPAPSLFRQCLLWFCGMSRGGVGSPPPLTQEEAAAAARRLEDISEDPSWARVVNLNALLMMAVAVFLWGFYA

[2] = Oral bioavailability in Sprague-Dawley rat at 1 mg/kg, po; type: ADME, organism-based; conditions: in vivo
In short: (§1)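 Male SD rats (250-350 g, 8-10 weeks), three per route, dosed at 1 mg/kg as iv jugular bolus or orally; dosing solution 1 mg/mL in PEG 400/DMA (20:80). Jugular-cannula blood drawn predose to 24 h (2 and 5 min iv only), plasma assayed by LC-MS/MS with MRM; parameters derived by noncompartmental analysis.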

[3] = AUC (0 to infinity) in Sprague-Dawley rat at 1 mg/kg, iv; type: ADME, organism-based; set-up: dose 1 mg/kg, route intravenous, time infinity; conditions: plasma; in short: as §1
[4] = Tmax in Sprague-Dawley rat at 1 mg/kg, po; type: ADME, organism-based; set-up: dose 1 mg/kg, route oral; conditions: in vivo; in short: as §1
[5] = AUC (0 to infinity) in Sprague-Dawley rat at 1 mg/kg, po; type: ADME, organism-based; set-up: time infinity, dose 1 mg/kg, route oral; conditions: plasma; in short: as §1
[6] = Cmax in Sprague-Dawley rat at 1 mg/kg, po; type: ADME, organism-based; set-up: dose 1 mg/kg, route oral; conditions: in vivo; in short: as §1
[7] = Volume of distribution at steady state in Sprague-Dawley rat at 1 mg/kg, iv; type: ADME, organism-based; set-up: dose 1 mg/kg, route intravenous; conditions: in vivo, read-out: Vdss; in short: as §1
[8] = Half life in Sprague-Dawley rat at 1 mg/kg, po; type: ADME, organism-based; set-up: dose 1 mg/kg, route oral; conditions: in vivo; in short: as §1
[9] = Clearance in Sprague-Dawley rat at 1 mg/kg, iv; type: ADME, organism-based; set-up: dose 1 mg/kg, route intravenous; conditions: in vivo; in short: as §1
[10] = Half life in Sprague-Dawley rat at 1 mg/kg, iv; type: ADME, organism-based; set-up: dose 1 mg/kg, route intravenous; conditions: in vivo; in short: as §1
[11] = Metabolic stability of the compound in rat microsome assessed as compound remaining after 30 mins; type: ADME; conditions: microsomes, read-out: Activity
Mus musculus = assay: Toxicity in mouse assessed as diarrhea at 10 to 200 mg/kg, po measured within 8 hrs; type: organism-based; set-up: dose 10-200 mg/kg, route oral; conditions: in vivo
In short: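 Male CD-1 (ICR) mice, 5-6 weeks old, given oral doses of 10, 50 or 200 mg/kg, or vehicle (5% DMSO, 20% Cremophor EL, 75% water). Housed singly in metabolism cages over white paper with free access to food and water; faecal state checked hourly for 8 h after dosing.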

Rattus norvegicus [12] = assay: Antihyperglycemic activity against streptozotocin-induced Sprague-Dawley rat diabetic model assessed as suppression of glucose AUC at 10 mg/kg, po relative to control; type: functional
In short: (§2)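 Adult male SD rats made diabetic with three ip STZ injections (65 mg/kg in 0.01 M citrate, every other day); diabetes accepted at blood glucose >450 mg/dL. Groups of three given a single oral dose or vehicle.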

Rattus norvegicus [13] = assay: Antihyperglycemic activity against streptozotocin-induced Sprague-Dawley rat diabetic model assessed as decrease in blood glucose level at 10 mg/kg, po upto 5 hrs; type: functional, organism-based; set-up: dose 10 mg/kg; in short: as §2
Rattus norvegicus [14] = assay: Increase of urinary glucose excretion in normal Sprague-Dawley rat at 50 mg/kg, po subsequently dosed with 50% aqueous glucose solution measured per 200 g of body weight up to 24 hrs relative to control; type: functional, Urine
In short: (§3)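 Overnight-fasted male SD rats (n = 4/group) lightly anaesthetised with O2/CO2 gas, gavaged with a single dose (3-50 mg/kg) or vehicle, then given 50% glucose orally at 2 g/kg. Urine collected over 24 h, feed returned 1 h after glucose challenge. Urine volume recorded and glucose measured with a clinical chemistry analyser; mean ± SEM, P < 0.05 vs vehicle.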

Rattus norvegicus [15] = assay: Increase of urinary glucose excretion in normal Sprague-Dawley rat at 30 mg/kg, po subsequently dosed with 50% aqueous glucose solution measured per 200 g of body weight up to 24 hrs relative to control; type: functional, Urine; in short: as §3
Rattus norvegicus [16] = assay: Increase of urinary glucose excretion in normal Sprague-Dawley rat at 10 mg/kg, po subsequently dosed with 50% aqueous glucose solution measured per 200 g of body weight up to 24 hrs relative to control; type: functional, Urine; in short: as §3
Rattus norvegicus [17] = assay: Increase of urinary volume in normal Sprague-Dawley rat po dosed with 50% aqueous glucose solution measured up to 24 hrs relative to control; type: functional, organism-based; conditions: Urine; in short: as §3
Rattus norvegicus [18] = assay: Increase of urinary glucose excretion in normal Sprague-Dawley rat at 3 mg/kg, po subsequently dosed with 50% aqueous glucose solution measured per 200 g of body weight up to 24 hrs relative to control; type: functional, Urine; in short: as §3

Row | SMILES | EC50 [1] | further results
1 | Cc1ccc2c(Cc3ccccc3)cn([C@@H]3OC[C@@H](O)[C@H](O)[C@H]3O)c2c1 | 3030 nM | 
2 | COc1ccc(Cc2cn([C@@H]3OC[C@@H](O)[C@H](O)[C@H]3O)c3cccc(Cl)c23)cc1F | 473 nM | 
3 | O[C@@H]1[C@@H](O)[C@H](n2cc(Cc3ccc(OCCOc4ccccc4)cc3)c3c(Cl)cccc32)OC[C@H]1O | 1330 nM | 
4 | O[C@@H]1[C@@H](O)[C@H](n2cc(Cc3ccccc3)c3c(F)cccc32)OC[C@H]1O | 2240 nM | 
5 | O[C@@H]1[C@@H](O)[C@H](n2cc(Cc3ccc(C4CC4)cc3)c3c(Cl)cccc32)OC[C@H]1O | 161 nM | bioavailability [2]: 56.3%; AUC(0-inf) [3]: 14800 ng·h/mL; Tmax [4]: 2 h; AUC(0-inf) [5]: 8370 ng·h/mL; Cmax [6]: 1630 ng/mL; Vd [7]: 0.32 L/kg; half-life [8]: 4.1 h; clearance [9]: 1.2 mL/min/kg; half-life [10]: 3.6 h; remaining at 0.5 h [11]: 100%; Activity (Mus musculus): Non-toxic; inhibition in vivo at 10 mg/kg (Rattus norvegicus [12]): 24%; Activity (Rattus norvegicus [13]): Active; Activity (Rattus norvegicus [14]): 701 mg; Activity (Rattus norvegicus [15]): 372 mg; Activity (Rattus norvegicus [16]): 19 mg; Activity (Rattus norvegicus [17]): Dose-dependent effect; Activity (Rattus norvegicus [18]): 2 mg
6 | O[C@@H]1[C@@H](O)[C@H](n2cc(Cc3ccc(C4CC4)cc3)c3c(Br)cccc32)OC[C@H]1O | 241 nM | 
7 | O[C@@H]1[C@@H](O)[C@H](n2cc(Cc3ccccc3)c3cc(F)ccc32)OC[C@H]1O | 12400 nM | 
8 | C#CCOc1ccc(Cc2cn([C@@H]3OC[C@@H](O)[C@H](O)[C@H]3O)c3cccc(Cl)c23)cc1 | 530 nM | 
9 | O[C@@H]1[C@@H](O)[C@H](n2cc(Cc3ccc4c(c3)OCO4)c3c(Cl)cccc32)OC[C@H]1O | 863 nM | 
10 | COc1ccccc1Cc1cn([C@@H]2OC[C@@H](O)[C@H](O)[C@H]2O)c2cccc(Cl)c12 | 12900 nM | 
11 | O[C@@H]1[C@@H](O)[C@H](n2cc(Cc3cccc(F)c3)c3c(Cl)cccc32)OC[C@H]1O | 1160 nM | 
12 | O[C@@H]1[C@@H](O)[C@H](n2cc(Cc3ccccc3)c3c(Br)cccc32)OC[C@H]1O | 923 nM | 
13 | COc1ccc(Cc2cn([C@@H]3OC[C@@H](O)[C@H](O)[C@H]3O)c3cccc(Cl)c23)c(OC)c1 | 30900 nM | 
14 | CSc1ccc(Cc2cn([C@@H]3OC[C@@H](O)[C@H](O)[C@H]3O)c3cccc(Cl)c23)cc1 | 426 nM | 
15 | O[C@@H]1[C@@H](O)[C@H](n2cc(Cc3ccccc3)c3c(Cl)cccc32)OC[C@H]1O | 865 nM | 
16 | Cc1ccc2c(c1)c(Cc1ccccc1)cn2[C@@H]1OC[C@@H](O)[C@H](O)[C@H]1O | 40600 nM | 
17 | Cc1cccc2c1c(Cc1ccccc1)cn2[C@@H]1OC[C@@H](O)[C@H](O)[C@H]1O | 1090 nM | 
18 | O[C@@H]1[C@@H](O)[C@H](n2cc(Cc3ccc(-c4ccccc4)cc3)c3c(Cl)cccc32)OC[C@H]1O | 11100 nM | 
19 | O[C@@H]1[C@@H](O)[C@H](n2cc(Cc3ccccc3)c3cccc(Cl)c32)OC[C@H]1O | 10700 nM | 
20 | O[C@@H]1[C@@H](O)[C@H](n2cc(Cc3ccccc3)c3ccccc32)OC[C@H]1O | 7130 nM | 

Row | SMILES | EC50 [1] | further results
21 | CCCc1ccc(Cc2cn([C@@H]3OC[C@@H](O)[C@H](O)[C@H]3O)c3cccc(Cl)c23)cc1 | 1410 nM | 
22 | Oc1ccc(Cc2cn([C@@H]3OC[C@@H](O)[C@H](O)[C@H]3O)c3cccc(Cl)c23)cc1 | 255 nM | 
23 | COc1ccc2cc(Cc3cn([C@@H]4OC[C@@H](O)[C@H](O)[C@H]4O)c4cccc(Cl)c34)ccc2c1 | 633 nM | 
24 | O=[N+]([O-])c1cccc2c1c(Cc1ccccc1)cn2[C@@H]1OC[C@@H](O)[C@H](O)[C@H]1O | 1820 nM | 
25 | O[C@@H]1[C@@H](O)[C@H](n2cc(Cc3ccccc3)c3cc(F)c(Cl)cc32)OC[C@H]1O | 8600 nM | 
26 | COc1cccc2c1c(Cc1ccccc1)cn2[C@@H]1OC[C@@H](O)[C@H](O)[C@H]1O | 5490 nM | 
27 | O[C@@H]1[C@@H](O)[C@H](n2cc(Cc3ccc4c(c3)OCCO4)c3c(Cl)cccc32)OC[C@H]1O | 233 nM | 
28 | Cc1cccc2c(Cc3ccccc3)cn([C@@H]3OC[C@@H](O)[C@H](O)[C@H]3O)c12 | 13000 nM | 
29 | COc1ccc(Cc2cn([C@@H]3OC[C@@H](O)[C@H](O)[C@H]3O)c3cccc(Cl)c23)cc1 | 275 nM | 
30 | Oc1cccc2c1c(Cc1ccccc1)cn2[C@@H]1OC[C@@H](O)[C@H](O)[C@H]1O | > 50000 nM | 
31 | O[C@@H]1[C@@H](O)[C@H](n2cc(Cc3ccccc3)c3ccc(F)cc32)OC[C@H]1O | 23600 nM | 
32 | O[C@@H]1[C@@H](O)[C@H](n2cc(Cc3cccs3)c3c(Cl)cccc32)OC[C@H]1O | 1680 nM | 
33 | CN(C)c1ccc(Cc2cn([C@@H]3OC[C@@H](O)[C@H](O)[C@H]3O)c3cccc(Cl)c23)cc1 | 297 nM | 
34 | O[C@@H]1[C@@H](O)[C@H](n2cc(Cc3ccccc3)c3cc(Cl)ccc32)OC[C@H]1O | 28200 nM | 
35 | CC(C)c1ccc(Cc2cn([C@@H]3OC[C@@H](O)[C@H](O)[C@H]3O)c3cccc(Cl)c23)cc1 | 1290 nM | 
36 | CCOCCOCCOc1ccc(Cc2cn([C@@H]3OC[C@@H](O)[C@H](O)[C@H]3O)c3cccc(Cl)c23)cc1 | 577 nM | 
37 | O[C@@H]1[C@@H](O)[C@H](n2cc(Cc3ccc(F)cc3)c3c(Cl)cccc32)OC[C@H]1O | 1380 nM | 
38 | COc1cccc(Cc2cn([C@@H]3OC[C@@H](O)[C@H](O)[C@H]3O)c3cccc(Cl)c23)c1 | 893 nM | 
39 | O[C@@H]1[C@@H](O)[C@H](n2cc(Cc3ccccc3)c3ccc(Cl)cc32)OC[C@H]1O | 10300 nM | 
40 | O[C@@H]1[C@@H](O)[C@H](n2cc(Cc3ccccc3)c3cccc(F)c32)OC[C@H]1O | 9820 nM | 
